The test system of one test is HCT-116. As to the kind of experiment: Cytotoxicity against human HCT116 cells after 72 hrs by MTT assay. The note with it: HCT-116, 72 h. The class given is functional, cell-based. The procedure, abridged:
(§1)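 Cells seeded at 2000/well and held 24 h at 37 °C, 5% CO2 before treatment. After a 3 h MTT incubation, medium was replaced by DMSO. Absorbance read at 550 nm against a 690 nm reference, with OD taken as proportional to viable cell number.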

The target in test [1] is T1, Tyrosine-protein phosphatase non-receptor type 2 (Homo sapiens, UniProt P17706).
T1 sequence (P17706 whole entry): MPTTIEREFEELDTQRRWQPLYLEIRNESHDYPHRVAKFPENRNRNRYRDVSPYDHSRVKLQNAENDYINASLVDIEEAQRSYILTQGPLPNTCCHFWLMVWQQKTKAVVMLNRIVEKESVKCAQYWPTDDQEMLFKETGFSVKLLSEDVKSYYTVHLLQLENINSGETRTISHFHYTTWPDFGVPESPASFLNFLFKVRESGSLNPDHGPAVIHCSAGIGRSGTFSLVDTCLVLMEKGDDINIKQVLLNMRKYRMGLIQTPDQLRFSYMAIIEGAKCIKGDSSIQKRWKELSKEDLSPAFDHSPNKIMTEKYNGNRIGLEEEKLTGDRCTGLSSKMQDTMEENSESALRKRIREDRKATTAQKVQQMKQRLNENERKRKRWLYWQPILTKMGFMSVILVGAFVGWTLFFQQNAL
In words: Inhibition of TCPTP.

For test [2], the target named is T2, M-phase inducer phosphatase 1 (Homo sapiens, UniProt P30304).
T2 sequence (P30304 whole entry): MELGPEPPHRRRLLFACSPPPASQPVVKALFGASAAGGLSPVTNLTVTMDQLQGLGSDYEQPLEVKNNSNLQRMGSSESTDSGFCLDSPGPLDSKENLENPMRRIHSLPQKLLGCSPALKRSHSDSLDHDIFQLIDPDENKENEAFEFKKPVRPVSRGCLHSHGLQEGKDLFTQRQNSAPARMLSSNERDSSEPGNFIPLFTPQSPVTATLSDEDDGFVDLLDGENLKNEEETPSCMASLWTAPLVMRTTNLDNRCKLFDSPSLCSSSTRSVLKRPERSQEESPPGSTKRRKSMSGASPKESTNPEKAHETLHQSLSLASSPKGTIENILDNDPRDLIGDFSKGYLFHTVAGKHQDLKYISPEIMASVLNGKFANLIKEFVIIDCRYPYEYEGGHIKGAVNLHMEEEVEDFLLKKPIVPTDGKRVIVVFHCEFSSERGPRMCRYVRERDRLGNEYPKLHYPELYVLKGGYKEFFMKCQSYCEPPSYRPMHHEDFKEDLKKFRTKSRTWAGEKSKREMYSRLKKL
As to the kind of experiment: Inhibition of human CDC25A.

Test [3] addresses Tyrosine-protein phosphatase non-receptor type 6 (Homo sapiens, UniProt P29350). As to the kind of experiment: Inhibition of SHP1.
The target of test [4] is T3, Tyrosine-protein phosphatase non-receptor type 11 (Homo sapiens, UniProt Q06124).
T3 sequence (Q06124 whole entry): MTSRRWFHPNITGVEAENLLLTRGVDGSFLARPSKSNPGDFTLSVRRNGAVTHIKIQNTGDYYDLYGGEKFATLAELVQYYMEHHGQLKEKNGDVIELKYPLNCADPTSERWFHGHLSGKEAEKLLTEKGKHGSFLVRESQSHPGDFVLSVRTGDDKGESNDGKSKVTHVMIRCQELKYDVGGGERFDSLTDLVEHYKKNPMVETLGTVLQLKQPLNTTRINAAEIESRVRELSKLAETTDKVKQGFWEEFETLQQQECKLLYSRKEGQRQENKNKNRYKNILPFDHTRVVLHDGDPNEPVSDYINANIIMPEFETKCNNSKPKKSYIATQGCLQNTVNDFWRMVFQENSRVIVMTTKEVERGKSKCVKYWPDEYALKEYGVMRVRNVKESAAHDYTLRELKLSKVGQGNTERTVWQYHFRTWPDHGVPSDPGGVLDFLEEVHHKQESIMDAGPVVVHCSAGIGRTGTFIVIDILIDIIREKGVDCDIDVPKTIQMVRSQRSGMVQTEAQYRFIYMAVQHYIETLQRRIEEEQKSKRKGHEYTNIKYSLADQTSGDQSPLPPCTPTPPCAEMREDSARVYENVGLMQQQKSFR
As to the kind of experiment: Inhibition of SHP2.

Test [5] addresses T4, Tyrosine-protein phosphatase non-receptor type 1 (Homo sapiens, UniProt P18031).
T4 sequence (P18031 whole entry): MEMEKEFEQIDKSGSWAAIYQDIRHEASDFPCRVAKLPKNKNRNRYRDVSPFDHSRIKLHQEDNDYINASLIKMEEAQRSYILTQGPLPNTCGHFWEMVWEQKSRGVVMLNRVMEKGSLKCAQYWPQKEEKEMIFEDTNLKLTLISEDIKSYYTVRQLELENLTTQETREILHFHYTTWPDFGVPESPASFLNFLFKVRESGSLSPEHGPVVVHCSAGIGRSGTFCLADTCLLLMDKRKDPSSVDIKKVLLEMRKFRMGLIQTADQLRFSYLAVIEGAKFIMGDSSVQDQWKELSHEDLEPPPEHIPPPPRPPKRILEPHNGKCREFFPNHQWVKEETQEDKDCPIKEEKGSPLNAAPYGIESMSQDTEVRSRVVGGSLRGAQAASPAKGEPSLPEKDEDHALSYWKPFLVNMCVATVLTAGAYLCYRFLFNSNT
In words: Inhibition of human recombinant […] catalytic domain using pNPP substrate. The method, boiled down:
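Recombinant human PTP1B catalytic domain (30 nM) with 2 mM pNPP in 50 mM MOPS, pH 6.5, at 30 °C. Inhibitor diluted around the estimated IC50. Initial rate taken from the early linear part of the 405 nm trace over 2 min. IC50 from nonlinear fit of % inhibition vs [I] with a Hill-coefficient equation. Means of three experiments.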

In test [6] the target is Receptor-type tyrosine-protein phosphatase F (Homo sapiens, UniProt P10586). As to the kind of experiment: Inhibition of human LAR.
For test [7], the target named is T5, M-phase inducer phosphatase 2 (Homo sapiens, UniProt P30305).
T5 sequence (P30305 whole entry): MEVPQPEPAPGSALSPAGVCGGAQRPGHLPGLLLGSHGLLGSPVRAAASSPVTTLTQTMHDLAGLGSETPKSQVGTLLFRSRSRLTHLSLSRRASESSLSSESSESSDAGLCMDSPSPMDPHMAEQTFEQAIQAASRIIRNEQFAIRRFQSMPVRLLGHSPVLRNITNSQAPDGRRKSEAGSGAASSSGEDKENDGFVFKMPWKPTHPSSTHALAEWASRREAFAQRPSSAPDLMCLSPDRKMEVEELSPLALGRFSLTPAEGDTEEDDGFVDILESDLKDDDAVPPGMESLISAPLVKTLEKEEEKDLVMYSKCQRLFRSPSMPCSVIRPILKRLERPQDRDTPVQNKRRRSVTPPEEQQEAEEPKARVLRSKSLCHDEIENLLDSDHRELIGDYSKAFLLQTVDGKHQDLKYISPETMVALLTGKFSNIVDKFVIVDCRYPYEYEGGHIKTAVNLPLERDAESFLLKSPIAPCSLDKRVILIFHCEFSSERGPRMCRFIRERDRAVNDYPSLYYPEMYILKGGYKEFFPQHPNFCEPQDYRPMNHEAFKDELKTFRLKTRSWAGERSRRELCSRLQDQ
As to the kind of experiment: Inhibition of human Cdc25B.

The test system of another test is HeLa. As to the kind of experiment: Cytotoxicity against human HeLa cells after 72 hrs by MTT assay. It counts as functional, cell-based. The method, boiled down:
as §1
(In general: Tetrazolium dyes change colour on reduction, which living cells bring about.)

A further test deals with A549. As to the kind of experiment: Cytotoxicity against human A549 cells after 72 hrs by MTT assay. The class given is functional, cell-based. The note with it: A549, 72 h. The procedure, abridged:
as §1

Test [8] has as its target T6, M-phase inducer phosphatase 2 (Homo sapiens) (UniProt P30305).
T6 sequence (whole entry): T5 sequence (P30305 whole entry)
As to the kind of experiment: Mixed type inhibition of human Cdc25B using pNPP substrate at 30 degC and pH 6.5 by Eadie-Hofstee plot.

The target in test [9] is T4, Tyrosine-protein phosphatase non-receptor type 1. In words: Competitive inhibition of human recombinant […] catalytic domain using pNPP substrate at 30 degC and pH 6.5 by Eadie-Hofstee plot. The method, boiled down: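 For the inhibition-mode study, 30 nM PTP1B was run in 50 mM MOPS, pH 6.5, at 30 °C. pNPP was varied in twofold dilutions up to 80 mM, at several inhibitor concentrations. pNP release was read at 405 nm.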

Activity calls are given as the source filed them. No cut-off for these calls is given here.

In ChEMBL document CHEMBL1795285, “Facile fabrication of promising protein tyrosine phosphatase (PTP) inhibitor entities based on 'clicked' serine/threonine-monosaccharide hybrids” (Bioorg Med Chem, 2011) one finds IC50, inhibition and Ki data, which are given here for nine molecules.

A word on the IC50: it is the point on the concentration scale where inhibition reaches its midpoint. In general, Ki refers to a dissociation constant, usually derived from enzyme kinetics or from competition with a known ligand.

Chain of Tyrosine-protein phosphatase non-receptor type 6 (P29350 whole entry): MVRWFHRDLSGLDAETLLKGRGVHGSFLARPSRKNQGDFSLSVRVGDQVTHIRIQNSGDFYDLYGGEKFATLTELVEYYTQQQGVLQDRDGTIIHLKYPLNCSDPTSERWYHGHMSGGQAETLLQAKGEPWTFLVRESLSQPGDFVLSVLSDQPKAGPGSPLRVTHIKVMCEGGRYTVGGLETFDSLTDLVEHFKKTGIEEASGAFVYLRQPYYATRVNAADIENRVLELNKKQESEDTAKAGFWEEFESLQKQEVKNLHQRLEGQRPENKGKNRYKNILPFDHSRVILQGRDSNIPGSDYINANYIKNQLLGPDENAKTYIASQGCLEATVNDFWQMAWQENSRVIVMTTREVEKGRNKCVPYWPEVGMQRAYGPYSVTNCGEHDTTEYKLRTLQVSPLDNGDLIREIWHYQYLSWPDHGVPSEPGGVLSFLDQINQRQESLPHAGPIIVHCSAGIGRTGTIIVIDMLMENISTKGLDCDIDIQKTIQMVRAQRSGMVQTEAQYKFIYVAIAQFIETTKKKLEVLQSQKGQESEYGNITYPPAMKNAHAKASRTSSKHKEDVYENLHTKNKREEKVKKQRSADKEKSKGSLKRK
Chain of Receptor-type tyrosine-protein phosphatase F (P10586 whole entry): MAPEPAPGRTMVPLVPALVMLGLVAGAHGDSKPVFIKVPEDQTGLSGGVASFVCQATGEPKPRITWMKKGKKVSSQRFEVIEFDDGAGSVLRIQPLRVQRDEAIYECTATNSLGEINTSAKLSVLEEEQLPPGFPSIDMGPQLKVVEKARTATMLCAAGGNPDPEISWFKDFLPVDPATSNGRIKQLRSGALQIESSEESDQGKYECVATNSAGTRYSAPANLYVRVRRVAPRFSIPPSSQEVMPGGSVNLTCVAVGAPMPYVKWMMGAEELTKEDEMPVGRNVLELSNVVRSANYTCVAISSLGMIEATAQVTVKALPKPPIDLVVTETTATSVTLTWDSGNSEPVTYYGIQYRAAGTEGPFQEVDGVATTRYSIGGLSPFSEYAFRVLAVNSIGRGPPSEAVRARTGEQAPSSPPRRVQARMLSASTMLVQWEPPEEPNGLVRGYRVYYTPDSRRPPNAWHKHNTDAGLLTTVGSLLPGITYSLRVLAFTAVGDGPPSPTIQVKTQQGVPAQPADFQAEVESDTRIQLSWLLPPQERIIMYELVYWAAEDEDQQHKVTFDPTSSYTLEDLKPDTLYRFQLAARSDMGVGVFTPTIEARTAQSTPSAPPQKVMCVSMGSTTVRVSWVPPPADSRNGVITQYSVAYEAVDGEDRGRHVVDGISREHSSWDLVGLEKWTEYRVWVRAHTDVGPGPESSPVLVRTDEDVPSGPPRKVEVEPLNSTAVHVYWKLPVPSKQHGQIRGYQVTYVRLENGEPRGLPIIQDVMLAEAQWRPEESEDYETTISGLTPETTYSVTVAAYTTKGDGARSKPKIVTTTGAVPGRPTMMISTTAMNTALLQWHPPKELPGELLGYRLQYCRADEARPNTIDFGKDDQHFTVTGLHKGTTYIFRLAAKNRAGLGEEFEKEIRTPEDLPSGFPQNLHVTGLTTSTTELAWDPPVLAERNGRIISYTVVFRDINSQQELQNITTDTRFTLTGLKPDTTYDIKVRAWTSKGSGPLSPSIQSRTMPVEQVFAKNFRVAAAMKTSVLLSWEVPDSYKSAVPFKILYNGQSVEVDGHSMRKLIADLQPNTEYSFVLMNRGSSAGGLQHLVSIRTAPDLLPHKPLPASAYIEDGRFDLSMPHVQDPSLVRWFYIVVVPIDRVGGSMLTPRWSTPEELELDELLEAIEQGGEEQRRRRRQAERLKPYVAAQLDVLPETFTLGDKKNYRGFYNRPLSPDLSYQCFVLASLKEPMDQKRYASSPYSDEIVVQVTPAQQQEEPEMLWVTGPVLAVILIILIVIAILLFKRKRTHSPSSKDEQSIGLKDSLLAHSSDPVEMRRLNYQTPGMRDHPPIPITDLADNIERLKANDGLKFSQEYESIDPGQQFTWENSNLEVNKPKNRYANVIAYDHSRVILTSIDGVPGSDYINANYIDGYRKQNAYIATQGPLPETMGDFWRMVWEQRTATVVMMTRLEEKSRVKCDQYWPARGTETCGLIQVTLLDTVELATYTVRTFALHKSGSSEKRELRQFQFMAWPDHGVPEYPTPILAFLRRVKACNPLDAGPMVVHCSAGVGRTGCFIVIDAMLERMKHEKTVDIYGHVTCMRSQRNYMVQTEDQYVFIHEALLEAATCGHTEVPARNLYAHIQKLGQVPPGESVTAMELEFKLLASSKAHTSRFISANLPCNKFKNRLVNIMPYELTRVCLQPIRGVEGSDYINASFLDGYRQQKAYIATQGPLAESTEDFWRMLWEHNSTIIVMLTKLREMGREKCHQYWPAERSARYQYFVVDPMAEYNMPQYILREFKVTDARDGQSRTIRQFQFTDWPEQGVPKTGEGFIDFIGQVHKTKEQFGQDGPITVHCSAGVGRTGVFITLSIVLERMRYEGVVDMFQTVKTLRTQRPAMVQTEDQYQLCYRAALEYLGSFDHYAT

For `CO[C@H]1O[C@H](Cn2cc(CO[C@@H](C)[C@H](NC(=O)OC(C)(C)C)C(=O)O)nn2)[C@@H](OCc2ccccc2)[C@H](OCc2ccccc2)[C@@H]1OCc1ccccc1`, the IC50 with HCT-116 was 32.2 µM; in test [1] it was 105 µM; in test [2] it was 51.6 µM; in test [3], above 120 µM; in [4] it was above 120 µM; in test [5], 26 µM. For the same molecule, the IC50 in [6] is above 120 µM; in [7], 12.2 µM; in the test on HeLa, 53.7 µM; in the test with A549, 57.2 µM.
For `CC(C)(C)OC(=O)N[C@@H](COCc1cn([C@@H]2O[C@H](CO)[C@@H](O)[C@H](O)[C@H]2O)nn1)C(=O)O`, the IC50 in [3], in test [4], in test [5], in test [6] and in test [7] was above 120 µM throughout.
As for `CC(C)(C)OC(=O)N[C@@H](COCc1cn([C@@H]2O[C@H](COCc3ccccc3)[C@@H](OCc3ccccc3)[C@H](OCc3ccccc3)[C@H]2OCc2ccccc2)nn1)C(=O)O`, the IC50 stood at 12.8 µM in the test on HCT-116; 12.5 µM in test [1]; 24.3 µM in [2]; 40.4 µM in [3]; 47.6 µM in test [4]; 5.9 µM in [5]. Further, the IC50 in test [6] was above 120 µM; in [7] it was 6.2 µM; in the test with HeLa, 25.3 µM; with A549, 35.2 µM. Further, the inhibition entry in [8] is “Active”. For the same molecule, the Ki in [9] was 3.9 µM.
For `CO[C@H]1O[C@H](Cn2cc(COC[C@H](NC(=O)OC(C)(C)C)C(=O)O)nn2)[C@@H](OCc2ccccc2)[C@H](OCc2ccccc2)[C@@H]1OCc1ccccc1`, the IC50 in the test with HCT-116 was 32.3 µM; in test [1], 89.2 µM; in test [2] it was 26.8 µM; in test [3] it was above 120 µM; in test [4], above 120 µM; in test [5], 18.5 µM. Further, the IC50 in test [6] is above 120 µM; in test [7] it was 8.2 µM; in the test on HeLa it was 54.2 µM; in the test on A549 it was 97.3 µM.
`CO[C@H]1O[C@H](Cn2cc(COC[C@H](NC(=O)OC(C)(C)C)C(=O)O)nn2)[C@H](OCc2ccccc2)[C@H](OCc2ccccc2)[C@H]1OCc1ccccc1`: the half-inhibitory concentration (IC50) is above 120 µM in the test with HCT-116; 54.9 µM in [1]; above 120 µM in [2]; above 120 µM in test [3]; above 120 µM in test [4]; 20.9 µM in [5]. In addition, the IC50 was above 120 µM in test [6], 20.6 µM in test [7], above 120 µM in the test with HeLa and above 120 µM in the test on A549.
For the molecule `C[C@H](OCc1cn([C@@H]2O[C@H](COCc3ccccc3)[C@@H](OCc3ccccc3)[C@H](OCc3ccccc3)[C@H]2OCc2ccccc2)nn1)[C@H](NC(=O)OC(C)(C)C)C(=O)O`, the IC50 is 12 µM in the test with HCT-116; 38.6 µM in [1]; 53 µM in test [2]; above 120 µM in test [3]; above 120 µM in test [4]; 7.1 µM in test [5]. Further, the IC50 was above 120 µM in test [6], 11.6 µM in test [7], 31.5 µM in the test with HeLa and 25.3 µM in the test on A549.
On to `CO[C@H]1O[C@H](Cn2cc(CO[C@@H](C)[C@H](NC(=O)OC(C)(C)C)C(=O)O)nn2)[C@@H](OCc2ccccc2)[C@H](OCc2ccccc2)[C@H]1OCc1ccccc1`, for which the IC50 in the test on HCT-116 was 33.5 µM; in [1] it was 80.7 µM; in [2], 119 µM; in test [3] it was above 120 µM; in test [4] it was above 120 µM; in test [5], 22.3 µM. The IC50 in test [6] was above 120 µM; in test [7], 27.1 µM; in the test on HeLa it was 69.5 µM; in the test on A549, 62.8 µM.
Regarding `CO[C@H]1O[C@H](Cn2cc(COC[C@H](NC(=O)OC(C)(C)C)C(=O)O)nn2)[C@@H](OCc2ccccc2)[C@H](OCc2ccccc2)[C@H]1OCc1ccccc1`, the IC50 was 46.3 µM with HCT-116; above 120 µM in [1]; above 120 µM in [2]; above 120 µM in test [3]; above 120 µM in [4]; 67.8 µM in test [5]. The IC50 was above 120 µM in test [6], 67.5 µM in test [7], 75.4 µM in the test on HeLa and 120 µM in the test with A549.
On to `CO[C@H]1O[C@H](Cn2cc(CO[C@@H](C)[C@H](NC(=O)OC(C)(C)C)C(=O)O)nn2)[C@H](OCc2ccccc2)[C@H](OCc2ccccc2)[C@H]1OCc1ccccc1`, for which the IC50 is 36.6 µM in the test on HCT-116; above 120 µM in test [1]; above 120 µM in test [2]; above 120 µM in test [3]; above 120 µM in test [4]; 15.3 µM in [5]. The IC50 in [6] is above 120 µM; in test [7], 31.1 µM; with HeLa it was 56.4 µM; in the test with A549, 108 µM.
